From PubChem
Most compounds without a hit are left out; they make up all but 1.3% or so of the library.
Hsp70 act: Hsp70 transcriptional activation, primary screen | HeLa Hsp70 promoter luciferase reporter, luminescence; scaled: vehicle 0, proteasome-inhibitor control 100% | activation, % at 10 µM | actives 0.04% (n = 200,000);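 active = activation above the mean across all tested compounds plus 3 SD, cutoff set per campaign, cut at about 5.5% in these data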;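 note: 100% = MG132 at 30 µM as the positive control and 0% = DMSO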
S1P4 antagonist: human S1P4 receptor antagonism. S1P4-expressing cells, antagonist mode, reporter read-out. actives 0.26% (n = 220,000). inhibition, % at 4.98 µM. AID 1510. O95977; in the data active = inhibition above about 29%;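 note: 0% = wells stimulated with agonist and 100% = vehicle wells without agonist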
Dynein cargo inh: blocks dynein driven cargo transport along microtubules | z-score, hits read low | actives 0.47% (n = 220,000) | 3617.4 mouse cells, GR-EGFP nuclear translocation imaging; test concentration mostly 20 µM; stimulated with dexamethasone, 1 µM; active compounds read low | AID 1381;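 active = plate z-score of nuclear minus cytoplasmic receptor signal below a set negative limit, without overly bright fluorescence or cell loss, cut at about -3.5 in these data, passing the limit was not always enough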;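 note: z-score of nuclear minus cytoplasmic ring GR-EGFP intensity difference per well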
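Buffer or medium: tet-free, stripped-serum medium; reagent: dexamethasone at 1.0 µM final, 30 min; incubation: 48 h induction, 1 h compound, 30 min dex at 37 °C; measured by: formaldehyde fixation, Hoechst nuclear stain, 10x automated fluorescence imaging; read-out: nuclear-to-cytoplasmic GR-EGFP distribution per well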
S1P3 antag: S1P3 (human) receptor antagonism; Q99500; CHO S1P3 NFAT-BLA reporter, FRET fluorescence, antagonist mode; inhibition, % at 4.98 µM; actives 0.27% (n = 170,000); AID 485;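 active = inhibition above the plate cutoff, the mean inhibition of test wells on that plate plus 3 SD, cut at about 28% in these data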;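 note: cells challenged with S1P at its EC80 of 0.8 µM; blue over green emission ratio from cleaved BLA substrate after 4 h stimulation; 0% = S1P-stimulated wells and 100% = unstimulated DMSO-only wells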
S1P4 ag: agonists of human S1P4 receptor | O95977 | S1P4-expressing cell line, agonist reporter assay | activation, % at 4.98 µM | actives 0.35% (n = 220,000) | AID 1509; in the data active = activation above about 11%;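 note: 0% = DMSO vehicle and 100% = reference agonist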
Mdm2 ligase inh: blocks human Mdm2 ubiquitin ligase activity; AID 1230; actives 0.11% (n = 210,000); cell-based MDM2 ubiquitination luciferase reporter, 2 h; 0 = plate control, 100 = twice control, blank-subtracted; Q00987; signal enhancement, % at 5 µM;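 active = signal enhancement of 30% or more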;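 note: luminescence tracks abundance of the self-degrading MDM2-luciferase fusion protein; higher signal means inhibition of MDM2 E3 ligase activity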
Target sequence (Q00987 whole entry, looked up, the tested form may be a part): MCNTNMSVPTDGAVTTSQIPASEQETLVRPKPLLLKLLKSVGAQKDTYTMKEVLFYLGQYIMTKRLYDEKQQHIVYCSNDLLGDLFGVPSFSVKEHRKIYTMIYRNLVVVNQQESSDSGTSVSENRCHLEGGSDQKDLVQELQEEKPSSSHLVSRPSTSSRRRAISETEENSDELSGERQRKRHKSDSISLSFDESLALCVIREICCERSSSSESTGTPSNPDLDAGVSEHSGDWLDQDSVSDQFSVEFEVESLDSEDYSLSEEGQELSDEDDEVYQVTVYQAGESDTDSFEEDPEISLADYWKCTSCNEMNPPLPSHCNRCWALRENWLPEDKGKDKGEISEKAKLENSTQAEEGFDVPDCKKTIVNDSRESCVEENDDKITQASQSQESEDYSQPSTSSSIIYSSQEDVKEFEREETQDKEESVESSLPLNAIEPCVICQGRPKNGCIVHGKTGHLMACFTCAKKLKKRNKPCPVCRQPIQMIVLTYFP
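test system = mammalian cells stably expressing self-ubiquitinating, self-degrading MDM2 E3–luciferase fusion | quantity = 2000 cells/well | incubation = cell settling 4 h, compound treatment 2 h, both 37 °C | signal = luminescence with SteadyLite reagent, 15 min at room temperature | evaluation = % enhancement relative to plate controls after blank subtraction | benchmarks = plate controls and plate blanks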
Dynein confirm: dynein cargo transport inhibition, confirmation | calls only at 20 µM | actives 69% (n = 1,000) | 3617.4 GR-EGFP nuclear translocation imaging, dexamethasone-induced | shares compounds with Dynein cargo inh;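 active = inhibition of receptor movement into the nucleus at or above a set limit in both runs, with normal cell brightness and cell count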;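 note: dexamethasone at 1 µM final in well for 30 min; nuclear minus cytoplasmic GR-EGFP mean intensity difference in channel 2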
Numbers without * were called inactive; i = inactive; ? = inconclusive; . = not tested or not shown; + = active, no number.

SMILES	Hsp70 act	S1P4 antagonist	Dynein cargo inh	S1P3 antag	S1P4 ag	Mdm2 ligase inh	Dynein confirm
COC(=O)c1cc(NC(=O)c2ccc(OC)cc2)c(=O)oc1C	1	3	-1.3	-6	0	10	.
COc1ccc2nc(N3CCCC3)c(C#N)cc2c1	0	0	-4.2*	-23	0	-3	i
Cc1ccc(SCC(=O)Nc2ccc(C(=O)Nc3ccc(O)cc3)cc2)cc1	0	1	-0.23	9	-1	-3	.
CCOc1ccc(NC(=O)c2ccccn2)cc1	-1	-16	0.92	-7	1	-84	.
Cn1nc(C(F)(F)F)c(-c2ccc(Br)cc2)c1NC(=O)CSCC(=O)O	.	2	-1.5	0	0	-11	.
CCc1ccccc1NC(=O)Nc1ccc(F)cc1F	0	2	-0.15	12	1	-6	.
Cc1cc(C)c2cc(C#N)c(SCC(=O)Nc3ccc4c(c3)OCO4)nc2c1	.	11	-0.99	-4	-1	.	.
CCC(C)(C)C1CCc2[nH]nc(C(=O)N/N=C(\C)c3ccco3)c2C1 (stereo not given)	.	-2	-3.8*	5	-1	-28	i
O=C(CSC1=Nc2ccccc2C2CC=NN12)Nc1ccc2c(c1)OCO2 (stereo not given)	0	-7	-3.7*	-15	-1	1	+
Cc1cc([N+](=O)[O-])nn1CC(=O)c1ccccc1	0	-2	-0.8	13	4	-8	.
O=C(CCl)Nc1cccc(Oc2ccccc2)c1	0	-4	-4.3*	-11	10	-12	+
Cc1occc1-c1nnc(SCC(=O)N2CCc3ccccc32)o1	-1	-17	-4*	-13	-3	-20	i
Cc1ccc(OC2=NS(=O)(=O)c3ccccc32)cc1	0	12	-0.78	.	1	-8	.
CCOC(=O)c1c(NC(=O)/C=C\C(=O)O)sc(C)c1-c1ccccc1	0	7	-3.5*	-6	1	-9	+
CCNc1ccc(Br)cc(C(=O)/C=C/c2c(Cl)cccc2Cl)c1=O	0	-8	-5.6	.	0	-1	+
CC(=O)NCc1ccc(C(=O)CCl)cc1	0	-15	-6.8*	-15	1	-9	+
COc1ccc(-c2cc(N)n(S(=O)(=O)c3c(F)c(F)c(F)c(F)c3F)n2)cc1OC	20*	26	-5.1*	0	0	-22	+
O=C(NCCC1=CCCCC1)c1cc(-c2ccncc2)nc2ccccc12	0	-7	1.5	-4	-1	-11	.
C[C@@H]1C[C@@H]2OC(=O)[C@]3(C)[C@H]2[C@@H](OC3(C)O)[C@]2(C)C(=O)C=C[C@H]12 (stereo not given in full)	.	.	-0.82	.	.	-3	.
O=C1C=CC(=O)N1c1ccc(O)cc1	.	4	-4	-8	0	-15	i
O=C(CN1CCN(S(=O)(=O)c2ccccc2[N+](=O)[O-])CC1)NC(=O)NCc1ccco1	0	3	-3.6*	-7	1	5	i
N=c1n(CCN2CCCCC2)c2ccccc2n1CC(=O)c1ccc(Cl)c(Cl)c1	.	15	-3.6*	-2	-1	-6	i
CN=Cc1nc(-c2ccccc2)oc1O	0	-15	-1	.	1	-11	.
Cc1ccc(-c2csc(NC(=O)Cc3ccc(F)cc3)n2)o1	1	13	-3.9*	-4	2	-11	i
Cc1cc(C)nc(Sc2ncnc(N)c2[N+](=O)[O-])n1	0	-20	-5.4*	6	-1	-12	?
SMILES	Hsp70 act	S1P4 antagonist	Dynein cargo inh	S1P3 antag	S1P4 ag	Mdm2 ligase inh	Dynein confirm
NC(=O)/C=C/C(=O)Nc1ccc(Cl)cc1	0	-9	-3.7*	-4	1	-1	i
Fc1cccc(F)c1/C=N/NC(=S)Nc1cccnc1	0	-10	0.53	-22	1	1	.
O=c1c(C(c2nnnn2C2CCCCC2)N2CCCCC2)coc2ccc(Cl)cc12 (stereo not given)	0	11	-4*	-5	0	-3	+
Cc1cc(N2CCOCC2)ccc1/C=C1\SC(=O)N(C(C)C)C1=O	1	-16	1.2	.	0	-6	.
COc1ccccc1/C=C/C(=O)c1ccc(Cl)cc1	0	4	-0.62	.	1	-7	.
CC(=O)Nc1cccc(OCCCNC(=O)c2cccc3ccccc23)c1	.	5	2.1	-11	1	2	.
N/C(=N/OC(=O)c1ccc(Cl)cc1)c1ncc([N+](=O)[O-])s1	.	13	-0.31	-8	0	-12	.
COc1ccc2c(c1OC)C(=O)OC2Nc1ccccn1 (stereo not given)	0	-3	-0.92	-52	-1	-1	.
CCN(CC)c1ccc(/C=N/NC(=O)c2cc(C)nc3ccccc23)cc1	.	-5	0.07	14	3	7	.
CCOC(=O)CSC1=NC(=O)/C(=C\c2ccc(Cl)cc2)S1	0	3	-4.1*	.	1	-14	i
Cc1ccc(CN=Cc2[nH]c3ccc(Br)c(Cl)c3c2O)cc1	0	3	-4.3	.	-2	-2	+
COCc1ccc(CN2CCCC(CO)(Cc3ccccc3)C2)o1 (stereo not given)	0	-7	-1.1	9	0	-3	.
CCOC(=O)CS(=O)(=O)c1nc(-c2ccc(F)cc2)cc(C(F)(F)F)n1	0	2	-4.8	10	-1	10	+
O=C(CNC(=O)c1ccc(Cl)cc1)OCC(=O)N1CCCC1	0	-22	2	-8	-1	-39	.
CCC1CCCCN1C(=O)c1cccc(S(=O)(=O)Nc2cc(C(F)(F)F)ccc2Cl)c1 (stereo not given)	0	-12	-0.22	-14	1	-7	.
Cc1ccc2nc(Cl)c3cc(C(=O)N(CCN(C)C)Cc4ccco4)sc3c2c1	0	-11	-3.5*	-4	-2	-7	i
CCN(CC)CCCNC(CC(=O)O)C(=O)O (stereo not given)	.	.	.	-32	.	.	.
OC(CNCCc1ccc(Cl)cc1)COc1ccc2ccccc2c1 (stereo not given)	0	-15	-8.2*	-7	2	-14	i
CCc1ccc(/C=C/C(=O)c2c(C)cc(C)[nH]c2=O)cc1	0	17	-4*	.	-1	2	+
